Converted amounts (≈) assume the structure as drawn.
How the values were obtained:
Escherichia coli = assay: In vitro minimum inhibitory concentration for Escherichia coli (ATCC-10536) by agar dilution method; assay type: functional; settings: Escherichia coli; read-out: MIC
In short: (§1)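 Two-fold serial dilutions of each compound dispersed in Mueller-Hinton agar; plates spot-inoculated with 2 μL of standard test strain at 10^7 CFU/mL, incubated 37 °C for 20 h; MIC read as lowest concentration inhibiting growth.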

Pseudomonas aeruginosa [1] = assay: In vitro minimum inhibitory concentration for Pseudomonas aeruginosa (ATCC-27853) by agar dilution method; assay type: functional; settings: Pseudomonas aeruginosa; read-out: MIC; in short: as §1
Klebsiella aerogenes = assay: In vitro minimum inhibitory concentration for Enterobacter aerogenes (ATCC-29751) by agar dilution method; assay type: functional; settings: Klebsiella aerogenes; read-out: MIC; in short: as §1
Salmonella typhimurium = assay: In vitro minimum inhibitory concentration for Salmonella Typhimurium (ATCC-14028) by agar dilution method; assay type: functional, Salmonella enterica subsp. enterica serovar Typhimurium; settings: Salmonella enterica; read-out: MIC; in short: as §1
Staphylococcus aureus = assay: In vitro minimum inhibitory concentration for Staphylococcus aureus (ATCC 6538p) by agar dilution method; assay type: functional; settings: Staphylococcus aureus, ATCC 6538p; read-out: MIC; in short: as §1
Proteus vulgaris = assay: In vitro minimum inhibitory concentration for Proteus vulgaris (ATCC-6059) by agar dilution method; assay type: functional; settings: Proteus vulgaris; read-out: MIC; in short: as §1
Serratia marcescens = assay: In vitro minimum inhibitory concentration for Serratia marcescens (ATCC-27117) by agar dilution method; assay type: functional; settings: Serratia marcescens; read-out: MIC; in short: as §1
[2] = test system: Staphylococcus epidermidis; assay: In vitro minimum inhibitory concentration for Staphylococcus epidermidis (ATCC-12228) by agar dilution method; assay type: functional; settings: Staphylococcus epidermidis; read-out: MIC; in short: as §1
Citrobacter freundii = assay: In vitro minimum inhibitory concentration for Citrobacter freundii (ATCC-8090) by agar dilution method; assay type: functional; settings: Citrobacter freundii; read-out: MIC; in short: as §1
Enterobacter cloacae = assay: In vitro minimum inhibitory concentration for Enterobacter cloacae (ATCC-27508) by agar dilution method; assay type: functional; settings: Enterobacter cloacae; read-out: MIC; in short: as §1
Pseudomonas aeruginosa [3] = assay: In vitro minimum inhibitory concentration for Pseudomonas aeruginosa (ATCC 10145) by agar dilution method; assay type: functional; in short: as §1
Klebsiella pneumoniae = assay: In vitro minimum inhibitory concentration for Klebsiella pneumoniae (ATCC-10031) by agar dilution method; assay type: functional; settings: Klebsiella pneumoniae; read-out: MIC

| Compound | MIC (Escherichia coli) | MIC (Pseudomonas aeruginosa [1]) | MIC (Klebsiella aerogenes) | MIC (Salmonella typhimurium) | MIC (Staphylococcus aureus) | MIC (Proteus vulgaris) | MIC (Serratia marcescens) | MIC [2] | MIC (Citrobacter freundii) | MIC (Enterobacter cloacae) | MIC (Pseudomonas aeruginosa [3]) | MIC (Klebsiella pneumoniae) |
| --- | --- | --- | --- | --- | --- | --- | --- | --- | --- | --- | --- | --- |
| CC(C)(O/N=C(\C(=O)NC1C(=O)N2C(C(=O)[O-])=C(CSc3nc(N)c4c([n+]3N)CCC4)CSC12)c1cnc(N)s1)C(=O)O (configuration not stated) | 0.06 µg/mL (≈ 0.0923 µM) | 2 µg/mL (≈ 3.08 µM) | 0.25 µg/mL (≈ 0.385 µM) | 0.13 µg/mL (≈ 0.2 µM) | 4 µg/mL (≈ 6.16 µM) | 0.06 µg/mL (≈ 0.0923 µM) | 0.13 µg/mL (≈ 0.2 µM) | 2 µg/mL (≈ 3.08 µM) | 0.03 µg/mL (≈ 0.0462 µM) | 0.02 µg/mL (≈ 0.0308 µM) | 2 µg/mL (≈ 3.08 µM) | 0.06 µg/mL (≈ 0.0923 µM) |
| Cc1c(N)nc(SCC2=C(C(=O)[O-])N3C(=O)C(NC(=O)/C(=N\OC(C)(C)C(=O)O)c4cnc(N)s4)C3SC2)[n+]2ncn(C)c12 (configuration not stated) | 0.13 µg/mL (≈ 0.196 µM) | 2 µg/mL (≈ 3.02 µM) | 1 µg/mL (≈ 1.51 µM) | 0.25 µg/mL (≈ 0.377 µM) | 8 µg/mL (≈ 12.1 µM) | 0.06 µg/mL (≈ 0.0905 µM) | 0.25 µg/mL (≈ 0.377 µM) | 2 µg/mL (≈ 3.02 µM) | 0.06 µg/mL (≈ 0.0905 µM) | 0.02 µg/mL (≈ 0.0302 µM) | 4 µg/mL (≈ 6.04 µM) | 0.06 µg/mL (≈ 0.0905 µM) |
| Cc1cccc(C)c1-[n+]1c(N)cc(N)nc1SCC1=C(C(=O)[O-])N2C(=O)C(NC(=O)/C(=N\OC(C)(C)C(=O)O)c3cnc(N)s3)C2SC1 (configuration not stated) | 0.5 µg/mL (≈ 0.7 µM) | 4 µg/mL (≈ 5.6 µM) | 2 µg/mL (≈ 2.8 µM) | 2 µg/mL (≈ 2.8 µM) | 4 µg/mL (≈ 5.6 µM) | 0.5 µg/mL (≈ 0.7 µM) | 2 µg/mL (≈ 2.8 µM) | 2 µg/mL (≈ 2.8 µM) | 1 µg/mL (≈ 1.4 µM) | 0.25 µg/mL (≈ 0.35 µM) | 8 µg/mL (≈ 11.2 µM) | 0.25 µg/mL (≈ 0.35 µM) |
| Cn1cn[n+]2c(SCC3=C(C(=O)[O-])N4C(=O)C(NC(=O)/C(=N\OC(C)(C)C(=O)O)c5cnc(N)s5)C4SC3)nc(N)cc12 (configuration not stated) | 0.06 µg/mL (≈ 0.0925 µM) | 2 µg/mL (≈ 3.08 µM) | 1 µg/mL (≈ 1.54 µM) | 0.25 µg/mL (≈ 0.385 µM) | 8 µg/mL (≈ 12.3 µM) | 0.06 µg/mL (≈ 0.0925 µM) | 0.25 µg/mL (≈ 0.385 µM) | 1 µg/mL (≈ 1.54 µM) | 0.13 µg/mL (≈ 0.2 µM) | 0.02 µg/mL (≈ 0.0308 µM) | 4 µg/mL (≈ 6.17 µM) | 0.06 µg/mL (≈ 0.0925 µM) |
| CC(C)(O/N=C(\C(=O)NC1C(=O)N2C(C(=O)[O-])=C(CSc3nc(N)cc(N)[n+]3-c3ccccc3)CSC12)c1cnc(N)s1)C(=O)O (configuration not stated) | 0.25 µg/mL (≈ 0.365 µM) | 2 µg/mL (≈ 2.92 µM) | 0.5 µg/mL (≈ 0.729 µM) | 0.5 µg/mL (≈ 0.729 µM) | 4 µg/mL (≈ 5.83 µM) | 0.13 µg/mL (≈ 0.19 µM) | 0.5 µg/mL (≈ 0.729 µM) | 2 µg/mL (≈ 2.92 µM) | 0.25 µg/mL (≈ 0.365 µM) | 0.06 µg/mL (≈ 0.0875 µM) | 4 µg/mL (≈ 5.83 µM) | 0.13 µg/mL (≈ 0.19 µM) |
| C/C=C/[n+]1c(N)cc(N)nc1SCC1=C(C(=O)[O-])N2C(=O)C(NC(=O)/C(=N\OC(C)(C)C(=O)O)c3cnc(N)s3)C2SC1 (configuration not stated) | 0.13 µg/mL (≈ 0.2 µM) | 2 µg/mL (≈ 3.08 µM) | 2 µg/mL (≈ 3.08 µM) | 0.25 µg/mL (≈ 0.385 µM) | 4 µg/mL (≈ 6.16 µM) | 0.06 µg/mL (≈ 0.0923 µM) | 0.13 µg/mL (≈ 0.2 µM) | 2 µg/mL (≈ 3.08 µM) | 0.13 µg/mL (≈ 0.2 µM) | 0.03 µg/mL (≈ 0.0462 µM) | 2 µg/mL (≈ 3.08 µM) | 0.06 µg/mL (≈ 0.0923 µM) |

Next, values leading:

| MIC (Escherichia coli) | MIC (Pseudomonas aeruginosa [1]) | MIC (Klebsiella aerogenes) | MIC (Salmonella typhimurium) | MIC (Staphylococcus aureus) | MIC (Proteus vulgaris) | MIC (Serratia marcescens) | MIC [2] | MIC (Citrobacter freundii) | MIC (Enterobacter cloacae) | MIC (Pseudomonas aeruginosa [3]) | MIC (Klebsiella pneumoniae) | Compound |
| --- | --- | --- | --- | --- | --- | --- | --- | --- | --- | --- | --- | --- |
| 0.06 µg/mL (≈ 0.0984 µM) | 1 µg/mL (≈ 1.64 µM) | 0.5 µg/mL (≈ 0.82 µM) | 0.13 µg/mL (≈ 0.213 µM) | 8 µg/mL (≈ 13.1 µM) | 0.03 µg/mL (≈ 0.0492 µM) | 0.13 µg/mL (≈ 0.213 µM) | 2 µg/mL (≈ 3.28 µM) | 0.03 µg/mL (≈ 0.0492 µM) | 0.02 µg/mL (≈ 0.0328 µM) | 2 µg/mL (≈ 3.28 µM) | 0.03 µg/mL (≈ 0.0492 µM) | CC(C)(O/N=C(\C(=O)NC1C(=O)N2C(C(=O)[O-])=C(CSc3nc(N)cc[n+]3N)CSC12)c1cnc(N)s1)C(=O)O (configuration not stated) |
| 0.06 µg/mL (≈ 0.0939 µM) | 2 µg/mL (≈ 3.13 µM) | 4 µg/mL (≈ 6.26 µM) | 0.25 µg/mL (≈ 0.391 µM) | 4 µg/mL (≈ 6.26 µM) | 0.13 µg/mL (≈ 0.204 µM) | 0.25 µg/mL (≈ 0.391 µM) | 1 µg/mL (≈ 1.57 µM) | 0.13 µg/mL (≈ 0.204 µM) | 0.02 µg/mL (≈ 0.0313 µM) | 4 µg/mL (≈ 6.26 µM) | 0.06 µg/mL (≈ 0.0939 µM) | COc1cc(N)nc(SCC2=C(C(=O)[O-])N3C(=O)C(NC(=O)/C(=N\OC(C)(C)C(=O)O)c4cnc(N)s4)C3SC2)[n+]1C (configuration not stated) |
| 1 µg/mL (≈ 1.68 µM) | 8 µg/mL (≈ 13.5 µM) | 16 µg/mL (≈ 27 µM) | 1 µg/mL (≈ 1.68 µM) | 128 µg/mL (≈ 216 µM) | 0.13 µg/mL (≈ 0.219 µM) | 2 µg/mL (≈ 3.37 µM) | 64 µg/mL (≈ 108 µM) | 8 µg/mL (≈ 13.5 µM) | 0.25 µg/mL (≈ 0.421 µM) | 8 µg/mL (≈ 13.5 µM) | 0.5 µg/mL (≈ 0.842 µM) | C[n+]1cccnc1SCC1=C(C(=O)[O-])N2C(=O)C(NC(=O)/C(=N\OC(C)(C)C(=O)O)c3cnc(N)s3)C2SC1 (configuration not stated) |
| 0.13 µg/mL (≈ 0.196 µM) | 4 µg/mL (≈ 6.03 µM) | 4 µg/mL (≈ 6.03 µM) | 0.5 µg/mL (≈ 0.753 µM) | 16 µg/mL (≈ 24.1 µM) | 0.06 µg/mL (≈ 0.0904 µM) | 0.5 µg/mL (≈ 0.753 µM) | 4 µg/mL (≈ 6.03 µM) | 0.25 µg/mL (≈ 0.377 µM) | 0.03 µg/mL (≈ 0.0452 µM) | 4 µg/mL (≈ 6.03 µM) | 0.13 µg/mL (≈ 0.196 µM) | Cn1c(O)c[n+]2c(SCC3=C(C(=O)[O-])N4C(=O)C(NC(=O)/C(=N\OC(C)(C)C(=O)O)c5cnc(N)s5)C4SC3)nc(N)cc12 (configuration not stated) |
| 4 µg/mL (≈ 6.39 µM) | 16 µg/mL (≈ 25.6 µM) | 16 µg/mL (≈ 25.6 µM) | 16 µg/mL (≈ 25.6 µM) | > 128 µg/mL | 0.5 µg/mL (≈ 0.799 µM) | 16 µg/mL (≈ 25.6 µM) | > 128 µg/mL | 4 µg/mL (≈ 6.39 µM) | 1 µg/mL (≈ 1.6 µM) | 32 µg/mL (≈ 51.1 µM) | 2 µg/mL (≈ 3.2 µM) | C[n+]1c(O)cc(O)nc1SCC1=C(C(=O)[O-])N2C(=O)C(NC(=O)/C(=N\OC(C)(C)C(=O)O)c3cnc(N)s3)C2SC1 (configuration not stated) |
